# Source: paper PMC4764504 (Journal of medicinal chemistry, 2015)
# Where “and” joins values, the source holds several entries; their conditions need not be identical. Identical values can stand only once.
# Key:
# [1] = test system: BALB/c Mice with Subcutaneous Flank DBT Tumors; assay: Whole body biodistribution in mice with subcutaneous DBT gliomas; format: in vivo, mouse; conditions: for biodistribution, tumor uptake: subcutaneous DBT tumor
# Outline: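 Male BALB/c mice carried subcutaneous flank DBT tumors (5 × 10⁵ cells) and were used at day 14. Under 1% isoflurane–oxygen, each received ~56 μCi (2.07 MBq) of ⁷⁶Br-labelled or 45 μCi (1.67 MBq) of ¹²³I-labelled test compound by tail vein in 0.9% saline. Mice were killed at 5 min, 30 min, 1, 3 and 24 h (n = 4 per time). Tissues were weighed and γ-counted with decay correction, giving % ID/g.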
# DBT glioma cells = assay: Competitive amino acid cell uptake assays; format: cell-based, mouse; conditions: 60 s, 37 °C
# Outline: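 Mouse DBT glioma cells were seeded at 1 × 10⁵ cells/well and grown 48 h in 10% FBS DMEM under 5% CO₂. Cells were washed twice in 37 °C buffer, then exposed for 60 s at 37 °C, pH 7.40, to the radiotracer. Buffers were Na phosphate-buffered saline or choline-substituted Na-free buffer. Controls had 10 mM sucrose; BCH was 10 mM. Cells were washed with ice-cold buffer, lysed in 0.2% SDS/0.2 M NaOH, γ-counted, and normalized to added activity and BCA protein. Values are % of control, triplicate × two plates.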
smiles,measurement,setting,value
"C[C@](N)(/C=C/[123I])C(=O)O [[^123I]8, (S)-amino-2-methyl-4-[^123I]iodo-3-(E)-butenoic acid, reference compound]","biodistribution, blood",[1]; 5 min after i.v. injection,3.86 ± 0.50 % ID/g
same,"biodistribution, blood",[1]; 30 min after i.v. injection,1.07 ± 0.16 % ID/g
same,"biodistribution, blood",[1]; 1 h after i.v. injection,0.37 ± 0.05 % ID/g
same,"biodistribution, blood",[1]; 3 h after i.v. injection,0.07 ± 0.02 % ID/g
same,"biodistribution, blood",[1]; 24 h after i.v. injection,0.0005 ± 0.0000 % ID/g
same,"biodistribution, bone",[1]; 5 min after i.v. injection,1.94 ± 0.28 % ID/g
same,"biodistribution, bone",[1]; 30 min after i.v. injection,1.20 ± 0.21 % ID/g
same,"biodistribution, bone",[1]; 1 h after i.v. injection,0.55 ± 0.39 % ID/g
same,"biodistribution, bone",[1]; 3 h after i.v. injection,0.39 ± 0.35 % ID/g
same,"biodistribution, bone",[1]; 24 h after i.v. injection,0.0042 ± 0.0020 % ID/g
same,"biodistribution, brain",[1]; 5 min after i.v. injection,0.27 ± 0.03 % ID/g
same,"biodistribution, brain",[1]; 30 min after i.v. injection,0.17 ± 0.04 % ID/g
same,"biodistribution, brain",[1]; 1 h after i.v. injection,0.27 ± 0.35 % ID/g
same,"biodistribution, brain",[1]; 3 h after i.v. injection,0.07 ± 0.00 % ID/g
same,"biodistribution, brain",[1]; 24 h after i.v. injection,0.0010 ± 0.0003 % ID/g
same,"biodistribution, fat",[1]; 5 min after i.v. injection,0.87 ± 0.26 % ID/g
same,"biodistribution, fat",[1]; 30 min after i.v. injection,0.22 ± 0.09 % ID/g
same,"biodistribution, fat",[1]; 1 h after i.v. injection,0.19 ± 0.07 % ID/g
same,"biodistribution, fat",[1]; 3 h after i.v. injection,0.04 ± 0.01 % ID/g
same,"biodistribution, heart",[1]; 5 min after i.v. injection,2.30 ± 0.02 % ID/g
same,"biodistribution, heart",[1]; 30 min after i.v. injection,1.78 ± 0.35 % ID/g
same,"biodistribution, heart",[1]; 1 h after i.v. injection,0.90 ± 0.06 % ID/g
same,"biodistribution, heart",[1]; 3 h after i.v. injection,0.18 ± 0.05 % ID/g
same,"biodistribution, heart",[1]; 24 h after i.v. injection,0.0005 ± 0.0005 % ID/g
same,"biodistribution, kidney",[1]; 5 min after i.v. injection,31.27 ± 6.91 % ID/g
same,"biodistribution, kidney",[1]; 30 min after i.v. injection,9.90 ± 3.24 % ID/g
same,"biodistribution, kidney",[1]; 1 h after i.v. injection,2.68 ± 0.55 % ID/g
same,"biodistribution, kidney",[1]; 3 h after i.v. injection,0.39 ± 0.09 % ID/g
same,"biodistribution, kidney",[1]; 24 h after i.v. injection,0.0032 ± 0.0017 % ID/g
same,"biodistribution, liver (all)",[1]; 5 min after i.v. injection,2.83 ± 0.25 % ID/g
same,"biodistribution, liver (all)",[1]; 30 min after i.v. injection,0.91 ± 0.20 % ID/g
same,"biodistribution, liver (all)",[1]; 1 h after i.v. injection,0.25 ± 0.03 % ID/g
same,"biodistribution, liver (all)",[1]; 3 h after i.v. injection,0.07 ± 0.02 % ID/g
same,"biodistribution, liver (all)",[1]; 24 h after i.v. injection,0.0006 ± 0.0002 % ID/g
same,"biodistribution, lung",[1]; 5 min after i.v. injection,3.54 ± 0.31 % ID/g
same,"biodistribution, lung",[1]; 30 min after i.v. injection,1.01 ± 0.28 % ID/g
same,"biodistribution, lung",[1]; 1 h after i.v. injection,0.33 ± 0.06 % ID/g
same,"biodistribution, lung",[1]; 3 h after i.v. injection,0.06 ± 0.02 % ID/g
same,"biodistribution, lung",[1]; 24 h after i.v. injection,0.0007 ± 0.0006 % ID/g
same,"biodistribution, muscle",[1]; 5 min after i.v. injection,1.65 ± 0.05 % ID/g
same,"biodistribution, muscle",[1]; 30 min after i.v. injection,1.41 ± 0.22 % ID/g
same,"biodistribution, muscle",[1]; 1 h after i.v. injection,0.68 ± 0.17 % ID/g
same,"biodistribution, muscle",[1]; 3 h after i.v. injection,0.12 ± 0.06 % ID/g
same,"biodistribution, muscle",[1]; 24 h after i.v. injection,0.0011 ± 0.0006 % ID/g
same,"biodistribution, pancreas",[1]; 5 min after i.v. injection,29.26 ± 8.15 % ID/g
same,"biodistribution, pancreas",[1]; 30 min after i.v. injection,21.03 ± 4.38 % ID/g
same,"biodistribution, pancreas",[1]; 1 h after i.v. injection,5.75 ± 1.20 % ID/g
same,"biodistribution, pancreas",[1]; 3 h after i.v. injection,0.99 ± 0.46 % ID/g
same,"biodistribution, pancreas",[1]; 24 h after i.v. injection,0.0052 ± 0.0021 % ID/g
same,"biodistribution, spleen",[1]; 5 min after i.v. injection,3.92 ± 0.99 % ID/g
same,"biodistribution, spleen",[1]; 30 min after i.v. injection,2.23 ± 0.34 % ID/g
same,"biodistribution, spleen",[1]; 1 h after i.v. injection,0.68 ± 0.12 % ID/g
same,"biodistribution, spleen",[1]; 3 h after i.v. injection,0.15 ± 0.05 % ID/g
same,"biodistribution, spleen",[1]; 24 h after i.v. injection,0.0012 ± 0.0010 % ID/g
same,"biodistribution, tumor uptake",[1]; 5 min after i.v. injection,2.8 ± 0.8 % ID/g and 2.78 ± 0.83 % ID/g
same,"biodistribution, tumor uptake",[1]; 30 min after i.v. injection,2.7 ± 0.6 % ID/g and 2.68 ± 0.56 % ID/g
same,"biodistribution, tumor uptake",[1]; 1 h after i.v. injection,1.53 ± 0.66 % ID/g
same,"biodistribution, tumor uptake",[1]; 3 h after i.v. injection,0.65 ± 0.16 % ID/g
same,"biodistribution, tumor uptake",[1]; 24 h after i.v. injection,0.0012 ± 0.0007 % ID/g
same,"biodistribution, thyroid","[1]; thyroid, 5 min after i.v. injection",2.51 ± 0.39 % ID/g
same,thyroid uptake,"[1]; thyroid, 5 min after injection",2.5 ± 0.4 % ID/organ
same,"biodistribution, thyroid","[1]; thyroid, 30 min after i.v. injection",1.38 ± 0.38 % ID/g
same,"biodistribution, thyroid","[1]; thyroid, 1 h after i.v. injection",0.97 ± 0.28 % ID/g
same,"biodistribution, thyroid","[1]; thyroid, 3 h after i.v. injection",0.65 ± 0.29 % ID/g
same,thyroid activity,"[1]; thyroid, 3 h after injection",approximately 0.7 % ID/organ
same,"biodistribution, thyroid","[1]; thyroid, 24 h after i.v. injection",0.6527 ± 0.2135 % ID/g
same,thyroid activity,"[1]; thyroid, 24 h after injection",approximately 0.7 % ID/organ
same,thyroid activity as share of the administered activity,"[1]; thyroid, 24 h after injection",less than 1%
same,uptake relative to control,"DBT glioma cells; Na BCH condition (BCH 10 mM, system L inhibitor, sodium buffer)",39 ± 12%
same,uptake compared to sodium control,"DBT glioma cells; choline + BCH (sodium-free, Cho-BCH)",31 ± 12%
same,uptake compared to the sodium control,"DBT glioma cells; choline control (sodium-free, Cho-sucrose)",33 ± 6.6%
same,uptake relative to the control,"DBT glioma cells; in the presence of MeAIB (10 mM, system A inhibitor), sodium buffer",25 ± 3.4%
